Measurements taken from paper PMC5551971 (ACS chemical biology, 2017).
Entries after “also recorded” stand apart in the source; their conditions may differ.

Legend:
H322 cells [1] = test: Immunoblot analysis of γH2AX; format: cell-based; details: 4 h; for induction of DNA damage (γH2AX): parental H322 and cWEE1 control cells, AZD1775 1 μM or cisplatin 17 μM
Method in brief: (§1)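 H322 cells and H322-derived CRISPR-Cas9 clones were used: WEE1 knockouts made by targeting the exon 1/intron 1 splice site, plus a control clone with WEE1 intact. Cells were exposed for 4 h to 1 μM test compound or to cisplatin (14 μM in the H322/H1648 comparison; 17 μM in the parental/clone comparison). γH2AX and total H2AX were detected by immunoblot, tracking the ~16 kDa and mono-ubiquitinated ~25 kDa γH2AX bands.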

H322 cells [2] = test: Immunoblot analysis of PARP1 and caspase 3 cleavage; format: cell-based
[3] = system: cWEE1-KO[18] and cWEE1-KO[19] H322 WEE1 knockout clones; test: CellTiterGlo viability of H322 WEE1 CRISPR-Cas9 knockout clones; format: cell-based; details: 72 h
SRC = SRC (Homo sapiens, UniProt P12931); test: In vitro kinase assay panel; format: biochemical; details: 100 nM or 1000 nM AZD1775
Chain of SRC (P12931 whole entry): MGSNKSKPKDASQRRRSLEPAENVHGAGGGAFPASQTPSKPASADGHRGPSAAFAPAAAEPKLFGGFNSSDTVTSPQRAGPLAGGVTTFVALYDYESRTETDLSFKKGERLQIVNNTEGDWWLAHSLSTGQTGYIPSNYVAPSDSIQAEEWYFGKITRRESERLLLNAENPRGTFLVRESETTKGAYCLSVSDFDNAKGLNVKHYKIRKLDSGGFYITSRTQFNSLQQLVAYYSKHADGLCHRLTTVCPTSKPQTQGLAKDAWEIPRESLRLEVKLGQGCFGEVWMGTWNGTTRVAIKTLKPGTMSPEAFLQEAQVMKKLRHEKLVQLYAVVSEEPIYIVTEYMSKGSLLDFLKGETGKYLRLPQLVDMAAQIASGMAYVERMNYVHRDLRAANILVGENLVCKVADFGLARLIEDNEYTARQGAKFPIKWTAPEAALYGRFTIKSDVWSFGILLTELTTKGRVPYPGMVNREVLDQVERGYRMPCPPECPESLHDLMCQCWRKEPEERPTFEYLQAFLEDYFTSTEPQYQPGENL

LYN = LYN (Homo sapiens, UniProt P07948); test: In vitro kinase assay panel; format: biochemical; details: 100 nM or 1000 nM AZD1775
Chain of LYN (P07948 whole entry): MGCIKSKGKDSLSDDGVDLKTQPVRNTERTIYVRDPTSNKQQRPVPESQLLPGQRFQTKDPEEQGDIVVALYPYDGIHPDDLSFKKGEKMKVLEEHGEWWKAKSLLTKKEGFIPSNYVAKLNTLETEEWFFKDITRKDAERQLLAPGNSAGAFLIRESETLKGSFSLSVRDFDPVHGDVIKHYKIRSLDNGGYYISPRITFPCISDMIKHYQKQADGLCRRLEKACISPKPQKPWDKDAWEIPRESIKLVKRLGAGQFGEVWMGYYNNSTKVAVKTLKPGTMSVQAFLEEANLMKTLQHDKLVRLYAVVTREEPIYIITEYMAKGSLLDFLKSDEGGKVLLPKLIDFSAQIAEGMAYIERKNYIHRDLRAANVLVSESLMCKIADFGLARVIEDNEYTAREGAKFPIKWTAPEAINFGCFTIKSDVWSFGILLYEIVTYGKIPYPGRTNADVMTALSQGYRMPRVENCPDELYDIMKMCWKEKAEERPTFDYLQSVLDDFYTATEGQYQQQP

PLK1 [4] = target: T1, PLK1 (Homo sapiens, UniProt P53350); test: In vitro kinase assay panel; format: biochemical; details: 100 nM or 1000 nM AZD1775
T1 sequence (P53350 whole entry): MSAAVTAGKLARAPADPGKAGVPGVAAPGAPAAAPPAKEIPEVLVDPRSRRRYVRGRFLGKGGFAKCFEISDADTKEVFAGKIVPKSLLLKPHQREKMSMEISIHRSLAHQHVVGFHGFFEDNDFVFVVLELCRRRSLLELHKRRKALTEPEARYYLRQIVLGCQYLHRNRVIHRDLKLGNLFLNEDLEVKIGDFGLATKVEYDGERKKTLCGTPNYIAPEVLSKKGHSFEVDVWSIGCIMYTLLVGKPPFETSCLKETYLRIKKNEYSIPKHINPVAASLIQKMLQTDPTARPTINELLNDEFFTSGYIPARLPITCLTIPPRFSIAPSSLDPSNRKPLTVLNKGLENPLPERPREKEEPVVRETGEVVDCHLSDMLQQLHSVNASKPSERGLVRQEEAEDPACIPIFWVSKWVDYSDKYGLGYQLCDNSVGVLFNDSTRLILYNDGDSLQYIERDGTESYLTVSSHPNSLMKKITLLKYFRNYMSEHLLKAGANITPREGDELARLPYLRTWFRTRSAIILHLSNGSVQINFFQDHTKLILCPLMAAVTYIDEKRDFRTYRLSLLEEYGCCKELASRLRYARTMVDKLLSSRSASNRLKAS

[5] = system: H322, A427, H1155 and H1648 NSCLC cells; test: Cell viability of NSCLC cell lines, 72 h treatment; format: cell-based; details: several NSCLC cell lines, single agent
[6] = system: cWEE1-KO[18] and cWEE1-KO[19] H322 WEE1 knockout clones; test: Immunoblot analysis of γH2AX in WEE1 CRISPR-Cas9 knockout clones; format: cell-based; details: 4 h, 1 μM AZD1775
Method in brief: as §1

PLK1 [7] = target: T1, PLK1; test: i-AZD1775 affinity pulldown with AZD1775 competition, PLK1 immunoblot; format: binding; details: H322 whole cell lysates, 20 μM free AZD1775
PLK1 [8] = target: T1, PLK1; test: In vitro kinase assay; format: biochemical

Row | Compound | induction of DNA damage (γH2AX) (H322 cells [1]) | apoptosis by PARP1 and caspase 3 cleavage (H322 cells [2]; H322 cells, 0.03 μM BI-2536 compared with 1 μM AZD1775) | sensitivity of WEE1-reconstituted clone cWEE1-KO[18](RC9) [3] | PARP1 and caspase-3 cleavage (apoptosis induction) (H322 cells [2]; H322 versus H1648 cells, 48 h) | phosphorylation of Serine 139 in histone H2AX (γH2AX) (H322 cells [1]; H322 cells, 1 μM AZD1775) | SRC inhibition (SRC) | LYN inhibition (LYN) | PLK1 inhibition (PLK1 [4]) | inhibition of viability, potency [5] | γH2AX in WEE1 knockout clones [6] | PLK1 enrichment in i-AZD1775 pulldown on competition with AZD1775 (PLK1 [7]) | IC50 (PLK1 [8])
1 | N.N.[Cl][Pt][Cl] [cisplatin] | can induce DNA damage |  |  |  |  |  |  |  |  |  |  | 
2 | CC[C@@H]1C(=O)N(C)c2cnc(Nc3ccc(C(=O)NC4CCN(C)CC4)cc3OC)nc2N1C1CCCC1 [BI-2536] |  | strongly induced apoptosis; also recorded: higher degree of apoptosis than 1 μM AZD1775 |  |  |  |  |  |  |  |  |  | 
3 | C=CCn1c(=O)c2cnc(Nc3ccc(N4CCN(C)CC4)cc3)nc2n1-c1cccc(C(C)(C)O)n1 [AZD1775] | can induce DNA damage |  | completely reversed the sensitizing effect | markedly more pronounced in H322 cells than in H1648 | potently increased | potent AZD1775 targets | potent AZD1775 targets | potent AZD1775 targets | sub- to low micromolar potency | further increased γH2AX | completely abrogated its enrichment | 0.022 to 0.034 µM
